Experimental data from ChEMBL document CHEMBL3588830, “Indole Alkaloids from Chaetomium globosum” (J Nat Prod, 2015).
Calls of active or inactive are those of the source. The calls are words filed in the database; no cut-off is given here.

Key:
[1] = test system: Bacillus subtilis; assay: Antimicrobial activity against Bacillus subtilis 1.079 assessed as inhibition of microbial growth incubated at 37 degC for 24 hrs; format: functional; details: Bacillus subtilis, 1.079, 24 h
How it was run: (§1)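 MIC by tube broth dilution in MHB. Samples were dissolved in DMSO, with final DMSO no more than 5% (v/v). Final dilutions ran from 50 to 0.19 μg/mL, with final bacteria at 1 × 10^8 CFU/mL. Tubes were incubated at 37 °C for 24 h. MIC was taken as the lowest concentration inhibiting visible growth.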

[2] = test system: Escherichia coli; assay: Antimicrobial activity against Escherichia coli 1.044 assessed as inhibition of microbial growth incubated at 37 degC for 24 hrs; format: functional; details: Escherichia coli, 1.044, 24 h; how it was run: as §1
[3] = Antioxidative activity assessed as DPPH radical scavenging activity at 93.9 uM; format: physicochemical
[4] = Antioxidative activity assessed as superoxide anion radical scavenging activity at 90.9 uM; format: physicochemical
[5] = Antioxidative activity assessed as ABTS cation radical scavenging activity at 108.3 uM; format: physicochemical
[6] = test system: Candida albicans; assay: Antimicrobial activity against Candida albicans assessed as inhibition of microbial growth up to 100 ug/mL incubated at 31 degC for 72 hrs; format: functional, organism-based
How it was run: (§2)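 Oxford cup diffusion on agar plates of potato extract 20% (w/v, boiled 20 min), dextrose 20.0 g/L and agar 17 g/L, inoculated with the test fungus. Plates were incubated at 31 °C for 72 h.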

[7] = test system: Fusarium graminearum; assay: Antimicrobial activity against Fusarium graminearum assessed as inhibition of microbial growth up to 100 ug/mL incubated at 31 degC for 72 hrs; format: functional, organism-based
How it was run: (§3)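 Oxford cup diffusion assay on agar plates of potato extract 20% (w/v, boiled 20 min), dextrose 20.0 g/L and agar 17 g/L, seeded with the fungal strain. Plates incubated at 31 °C for 72 h.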

[8] = test system: Fusarium oxysporum f. sp. vasinfectum; assay: Antimicrobial activity against Fusarium vasinfectum assessed as inhibition of microbial growth up to 100 ug/mL incubated at 31 degC for 72 hrs; format: functional, organism-based; how it was run: as §2
[9] = test system: Saccharomyces cerevisiae; assay: Antimicrobial activity against Saccharomyces cerevisiae assessed as inhibition of microbial growth up to 100 ug/mL incubated at 31 degC for 72 hrs; format: functional, organism-based; how it was run: as §2
[10] = test system: Aspergillus niger; assay: Antimicrobial activity against Aspergillus niger assessed as inhibition of microbial growth incubated up to 100 ug/mL at 31 degC for 72 hrs; format: functional, organism-based; how it was run: as §2
[11] = Antioxidative activity assessed as DPPH radical scavenging activity; format: physicochemical
[12] = Antioxidative activity assessed as ABTS cation radical scavenging activity; format: physicochemical
[13] = Antioxidative activity assessed as superoxide anion radical scavenging activity at 61.3 uM; format: physicochemical
[14] = test system: Candida albicans; assay: Antimicrobial activity against Candida albicans assessed as inhibition of microbial growth up to 200 ug/mL incubated at 31 degC for 72 hrs; format: functional, organism-based; how it was run: as §3
[15] = test system: Fusarium graminearum; assay: Antimicrobial activity against Fusarium graminearum assessed as inhibition of microbial growth up to 200 ug/mL incubated at 31 degC for 72 hrs; format: functional, organism-based; how it was run: as §3
[16] = test system: Fusarium oxysporum f. sp. vasinfectum; assay: Antimicrobial activity against Fusarium vasinfectum assessed as inhibition of microbial growth up to 200 ug/mL incubated at 31 degC for 72 hrs; format: functional, organism-based; how it was run: as §3
[17] = test system: Saccharomyces cerevisiae; assay: Antimicrobial activity against Saccharomyces cerevisiae assessed as inhibition of microbial growth up to 200 ug/mL incubated at 31 degC for 72 hrs; format: functional, organism-based; how it was run: as §3
[18] = test system: Aspergillus niger; assay: Antimicrobial activity against Aspergillus niger assessed as inhibition of microbial growth incubated up to 200 ug/mL at 31 degC for 72 hrs; format: functional, organism-based; how it was run: as §3
[19] = Antioxidative activity assessed as DPPH radical scavenging activity at 89.9 uM; format: physicochemical
[20] = Antioxidative activity assessed as superoxide anion radical scavenging activity at 88.3 uM; format: physicochemical
[21] = Antioxidative activity assessed as ABTS cation radical scavenging activity at 103.7 uM; format: physicochemical
[22] = Antioxidative activity assessed as superoxide anion radical scavenging activity; format: physicochemical

SMILES: CN1C(=O)C2=CC3(n4cc(C[C@@]56SSSS[C@@](CO)(C(=O)N5C)N(C)C6=O)c5ccccc54)c4ccccc4N[C@@H]3N2C(=O)C1CO (some centres undefined)
- MIC [1]: 25 µg/mL
- MIC [2]: > 50 µg/mL
- inhibition (INH) [3]: < 10%
- inhibition (INH) [4]: 14.8%
- inhibition (INH) [5]: < 20%

SMILES: CC(C)=CCc1ccc2[nH]cc(C3=C(O)C(=O)C(O)(c4c[nH]c5ccc(CC=C(C)C)cc45)C(=O)C3=O)c2c1 (centres undefined)
- MIC [1]: 50 µg/mL
- MIC [2]: > 50 µg/mL
- growth inhibition (GI) [6]: inactive
- growth inhibition (GI) [7]: inactive
- growth inhibition (GI) [8]: inactive
- growth inhibition (GI) [9]: inactive
- growth inhibition (GI) [10]: inactive
- IC50 [11]: 144 µM
- IC50 [12]: 45.2 µM
- inhibition (INH) [13]: 30.4%

SMILES: O=C1O[C@H]([C@@H](O)CO)C(O)=C1O [ASCORBIC ACID]
- IC50 [11]: 0.02 µM
- IC50 [12]: 0.01 µM

SMILES: CN1C(=O)[C@]2(Cc3cn([C@]45C[C@@]67SS[C@@](CO)(C(=O)N6[C@H]4Nc4ccccc45)N(C)C7=O)c4ccccc34)SS[C@@]1(CO)C(=O)N2C [CHETOMIN]
- MIC [1]: 0.78 µg/mL
- MIC [2]: > 50 µg/mL
- growth inhibition (GI) [14]: inactive
- growth inhibition (GI) [15]: inactive
- growth inhibition (GI) [16]: inactive
- growth inhibition (GI) [17]: inactive
- growth inhibition (GI) [18]: inactive
- inhibition (INH) [3]: < 10%
- inhibition (INH) [4]: 18.1%
- inhibition (INH) [5]: < 20%

SMILES: CN1C(=O)[C@]2(Cc3cn([C@]45C[C@@]67SSS[C@@](CO)(C(=O)N6[C@H]4Nc4ccccc45)N(C)C7=O)c4ccccc34)SS[C@@]1(CO)C(=O)N2C [CHETOSEMINUDIN A]
- MIC [1]: 0.78 µg/mL
- MIC [2]: > 50 µg/mL
- inhibition (INH) [19]: < 10%
- inhibition (INH) [20]: 51.5%
- inhibition (INH) [21]: < 20%

SMILES: O=c1cc(-c2ccc(O)c(O)c2)oc2cc(O)cc(O)c12 [LUTEOLIN]
- IC50 [22]: 22.3 µM

SMILES: COc1cccc(OC)c1C(=O)N[C@@H]1C(=O)N2[C@@H]1SC(C)(C)[C@@H]2C(=O)O [METHICILLIN]
- MIC [1]: 0.78 µg/mL
